Reference: ChEMBL document CHEMBL1159035, “Click synthesis of estradiol-cyclodextrin conjugates as cell compartment selective estrogens” (Bioorg Med Chem, 2010)

Experiments:
Estrogen receptor [1] = biological target: T1, Estrogen receptor (Homo sapiens, UniProt P03372); experiment: Estrogenic activity at ERalpha in human Ishikawa cells assessed as stimulation of alkaline phosphatase activity after 4 days by microplate scanning spectrophotometry; type: cell-based
T1 sequence (P03372 whole entry): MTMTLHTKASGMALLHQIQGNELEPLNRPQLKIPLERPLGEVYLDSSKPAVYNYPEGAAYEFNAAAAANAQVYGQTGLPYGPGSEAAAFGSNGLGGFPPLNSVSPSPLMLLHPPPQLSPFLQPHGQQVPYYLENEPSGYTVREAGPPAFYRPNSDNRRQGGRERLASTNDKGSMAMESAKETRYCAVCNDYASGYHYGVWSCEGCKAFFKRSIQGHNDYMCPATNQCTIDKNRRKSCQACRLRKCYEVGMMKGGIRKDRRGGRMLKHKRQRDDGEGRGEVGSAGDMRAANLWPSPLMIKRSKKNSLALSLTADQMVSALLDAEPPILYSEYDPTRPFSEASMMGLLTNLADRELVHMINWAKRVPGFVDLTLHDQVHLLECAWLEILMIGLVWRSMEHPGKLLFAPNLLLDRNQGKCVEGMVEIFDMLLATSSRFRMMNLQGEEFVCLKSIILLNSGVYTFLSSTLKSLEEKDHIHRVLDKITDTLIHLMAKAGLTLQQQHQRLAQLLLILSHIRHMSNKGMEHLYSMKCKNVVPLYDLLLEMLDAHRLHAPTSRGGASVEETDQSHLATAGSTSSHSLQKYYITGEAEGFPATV

Estrogen receptor [2] = biological target: T1, Estrogen receptor; experiment: Antiestrogenic activity at ERalpha in human Ishikawa cells assessed as alkaline phosphatase activity after 4 days by microplate scanning spectrophotometry; type: cell-based
Estrogen receptor [3] = biological target: T1, Estrogen receptor; experiment: Activation of ERalpha-mediated ERE activity in human T47D/PKC cells coexpressing PKCalpha after 18 hrs by luciferase reporter gene assay; type: cell-based
Estrogen receptor [4] = biological target: T1, Estrogen receptor; experiment: Activation of ERalpha-mediated ERE activity in human T47D/neo cells after 18 hrs by luciferase reporter gene assay; type: cell-based
MCF7 [5] = experiment: Drug uptake in human MCF7 cells assessed as drug localization to cytoplasm at 100 nM after 24 hrs by confocal fluorescent microscopy; type: ADME, cell-based; conditions: mcf7, 24 h, 0.1 µM
Outline: (§1)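 MCF-7 cells were grown 48 h at 37 °C, 5% CO2 in phenol-free medium with 10% stripped FBS, then exposed to rhodamine conjugates (100 nM) for 24 h. Rinsed twice with PBS, nuclei stained with Hoechst (0.2 µg/mL). Laser-scanning confocal imaging with rhodamine Ex/Em 544/576 nm, nuclear marker 345/420 nm, plus DIC and overlay. Several images of different cells and planes.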

MCF7 [6] = experiment: Drug uptake in human MCF7 cells assessed as drug localization to nucleus at 100 nM after 24 hrs by confocal fluorescent microscopy; type: ADME, cell-based; conditions: mcf7, 24 h, 0.1 µM; outline: as §1

Structure (SMILES)	EC50 (Estrogen receptor [1]; read-out: EC50)	IC50 (Estrogen receptor [2])	further results
NC[C@H]1O[C@@H]2O[C@H]3[C@H](O)[C@@H](O)[C@@H](O[C@H]4[C@H](O)[C@@H](O)[C@@H](O[C@H]5[C@H](O)[C@@H](O)[C@@H](O[C@H]6[C@H](O)[C@@H](O)[C@@H](O[C@H]7[C@H](O)[C@@H](O)[C@@H](O[C@H]8[C@H](O)[C@@H](O)[C@@H](O[C@H]1[C@H](O)[C@H]2O)O[C@@H]8CN)O[C@@H]7CN)O[C@@H]6CN)O[C@@H]5CN)O[C@@H]4CN)O[C@@H]3CN	–	Not Active	EC50 (Estrogen receptor [1]; ishikawa): Not Active
[N-]=[N+]=NC[C@H]1O[C@@H]2O[C@H]3[C@H](O)[C@@H](O)[C@@H](O[C@H]4[C@H](O)[C@@H](O)[C@@H](O[C@H]5[C@H](O)[C@@H](O)[C@@H](O[C@H]6[C@H](O)[C@@H](O)[C@@H](O[C@H]7[C@H](O)[C@@H](O)[C@@H](O[C@H]8[C@H](O)[C@@H](O)[C@@H](O[C@H]1[C@H](O)[C@H]2O)O[C@@H]8CN=[N+]=[N-])O[C@@H]7CN=[N+]=[N-])O[C@@H]6CN=[N+]=[N-])O[C@@H]5C/N=[NH+]\[NH-])O[C@@H]4CN=[N+]=[N-])O[C@@H]3CN=[N+]=[N-]	–	Not Active	EC50 (Estrogen receptor [1]; ishikawa): Not Active
Cn1cc([C@]2(O)CC[C@H]3[C@@H]4CCc5cc(O)ccc5[C@H]4CC[C@@]32C)nn1	–	Not Active	–
C[C@]12CC[C@@H]3c4ccc(O)cc4CC[C@H]3[C@@H]1CC[C@@]2(O)C#Cc1ccc(CO)cc1	27 nM	Not Active	–
C[C@]12CC[C@@H]3c4ccc(O)cc4CC[C@H]3[C@@H]1CC[C@@]2(O)C#Cc1ccc(N)cc1	10 nM	Not Active	–
CC#C[C@]1(O)CC[C@H]2[C@@H]3CCc4cc(O)ccc4[C@H]3CC[C@@]21C [ESTROGEN]	0.028 nM	–	–

Continued, in another order:

EC50 (Estrogen receptor [1]; read-out: EC50)	IC50 (Estrogen receptor [2])	Structure (SMILES)	further results
4000 nM	Not Active	C[C@]12CC[C@@H]3c4ccc(O)cc4CC[C@H]3[C@@H]1CC[C@@]2(O)C#Cc1ccc(CNC[C@H]2O[C@@H]3O[C@H]4[C@H](O)[C@@H](O)[C@@H](O[C@H]5[C@H](O)[C@@H](O)[C@@H](O[C@H]6[C@H](O)[C@@H](O)[C@@H](O[C@H]7[C@H](O)[C@@H](O)[C@@H](O[C@H]8[C@H](O)[C@@H](O)[C@@H](O[C@H]9[C@H](O)[C@@H](O)[C@@H](O[C@H]2[C@H](O)[C@H]3O)O[C@@H]9CO)O[C@@H]8CO)O[C@@H]7CO)O[C@@H]6CO)O[C@@H]5CO)O[C@@H]4CO)cc1	–
300 nM	Not Active	C[C@]12CC[C@@H]3c4ccc(O)cc4CC[C@H]3[C@@H]1CC[C@@]2(O)C#Cc1ccc(CNC[C@H]2O[C@@H]3O[C@H]4[C@H](O)[C@@H](O)[C@@H](O[C@H]5[C@H](O)[C@@H](O)[C@@H](O[C@H]6[C@H](O)[C@@H](O)[C@@H](O[C@H]7[C@H](O)[C@@H](O)[C@@H](O[C@H]8[C@H](O)[C@@H](O)[C@@H](O[C@H]9[C@H](O)[C@@H](O)[C@@H](O[C@H]2[C@H](O)[C@H]3O)O[C@@H]9CNCc2ccc(C#C[C@]3(O)CC[C@H]9[C@@H]%10CCc%11cc(O)ccc%11[C@H]%10CC[C@@]93C)cc2)O[C@@H]8CNCc2ccc(C#C[C@]3(O)CC[C@H]8[C@@H]9CCc%10cc(O)ccc%10[C@H]9CC[C@@]83C)cc2)O[C@@H]7CNCc2ccc(C#C[C@]3(O)CC[C@H]7[C@@H]8CCc9cc(O)ccc9[C@H]8CC[C@@]73C)cc2)O[C@@H]6CNCc2ccc(C#C[C@]3(O)CC[C@H]6[C@@H]7CCc8cc(O)ccc8[C@H]7CC[C@@]63C)cc2)O[C@@H]5CNCc2ccc(C#C[C@]3(O)CC[C@H]5[C@@H]6CCc7cc(O)ccc7[C@H]6CC[C@@]53C)cc2)O[C@@H]4CNCc2ccc(C#C[C@]3(O)CC[C@H]4[C@@H]5CCc6cc(O)ccc6[C@H]5CC[C@@]43C)cc2)cc1	–
4000 nM	Not Active	C[C@]12CC[C@@H]3c4ccc(O)cc4CC[C@H]3[C@@H]1CC[C@@]2(O)c1cn(C[C@H]2O[C@@H]3O[C@H]4[C@H](O)[C@@H](O)[C@@H](O[C@H]5[C@H](O)[C@@H](O)[C@@H](O[C@H]6[C@H](O)[C@@H](O)[C@@H](O[C@H]7[C@H](O)[C@@H](O)[C@@H](O[C@H]8[C@H](O)[C@@H](O)[C@@H](O[C@H]9[C@H](O)[C@@H](O)[C@@H](O[C@H]2[C@H](O)[C@H]3O)O[C@@H]9CO)O[C@@H]8CO)O[C@@H]7CO)O[C@@H]6CO)O[C@@H]5CO)O[C@@H]4CO)nn1	–
200 nM	Not Active	C[C@]12CC[C@@H]3c4ccc(O)cc4CC[C@H]3[C@@H]1CC[C@@]2(O)c1cn(CC[C@H]2O[C@@H]3O[C@H]4[C@H](O)[C@@H](O)[C@@H](O[C@H]5[C@H](O)[C@@H](O)[C@@H](O[C@H]6[C@H](O)[C@@H](O)[C@@H](O[C@H]7[C@H](O)[C@@H](O)[C@@H](O[C@H]8[C@H](O)[C@@H](O)[C@@H](O[C@H]9[C@H](O)[C@@H](O)[C@@H](O[C@H]2[C@H](O)[C@H]3O)O[C@@H]9Cn2cc([C@]3(O)CC[C@H]9[C@@H]%10CCc%11cc(O)ccc%11[C@H]%10CC[C@@]93C)nn2)O[C@@H]8Cn2cc([C@]3(O)CC[C@H]8[C@@H]9CCc%10cc(O)ccc%10[C@H]9CC[C@@]83C)nn2)O[C@@H]7Cn2cc([C@]3(O)CC[C@H]7[C@@H]8CCc9cc(O)ccc9[C@H]8CC[C@@]73C)nn2)O[C@@H]6Cn2cc([C@]3(O)CC[C@H]6[C@@H]7CCc8cc(O)ccc8[C@H]7CC[C@@]63C)nn2)O[C@@H]5Cn2cc([C@]3(O)CC[C@H]5[C@@H]6CCc7cc(O)ccc7[C@H]6CC[C@@]53C)nn2)O[C@@H]4Cn2cc([C@]3(O)CC[C@H]4[C@@H]5CCc6cc(O)ccc6[C@H]5CC[C@@]43C)nn2)nn1	EC50 (Estrogen receptor [3]): 2 nM; EC50 (Estrogen receptor [4]): > 100 nM; Drug uptake (MCF7 [5]): Active; Drug uptake (MCF7 [6]): Not Active
